Measurements: ChEMBL document CHEMBL1154042, “2-Oxoamide inhibitors of phospholipase A2 activity and cellular arachidonate release based on dipeptides and pseudodipeptides” (Bioorg Med Chem, 2009)

Assays:
RAW264.7 [1] = assay: Antiinflammatory activity in mouse RAW264.7 cells assessed as inhibition of Kdo2 lipid-A-stimulated arachidonic acid release at 25 uM for 1 hr; type: functional; conditions: for inhibition at 25 µM: RAW264.7, 1 h
Outline: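 RAW 264.7 macrophages plated at 2 × 10^6 cells per well and left to adhere overnight. Preincubated 30 min with 25 μM inhibitor, then stimulated with Kdo2-Lipid A. Supernatants collected 1 h later. AA extracted and measured by HPLC-MS, normalized to pmol AA per million cells via DNA quantitation.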

[2] = target: T1, Cytosolic phospholipase A2 (Homo sapiens) (UniProt P47712); assay: Inhibition of human group-4A cPLA2 at 0.091 mole fraction by mixed micellar assay
T1 sequence (whole entry): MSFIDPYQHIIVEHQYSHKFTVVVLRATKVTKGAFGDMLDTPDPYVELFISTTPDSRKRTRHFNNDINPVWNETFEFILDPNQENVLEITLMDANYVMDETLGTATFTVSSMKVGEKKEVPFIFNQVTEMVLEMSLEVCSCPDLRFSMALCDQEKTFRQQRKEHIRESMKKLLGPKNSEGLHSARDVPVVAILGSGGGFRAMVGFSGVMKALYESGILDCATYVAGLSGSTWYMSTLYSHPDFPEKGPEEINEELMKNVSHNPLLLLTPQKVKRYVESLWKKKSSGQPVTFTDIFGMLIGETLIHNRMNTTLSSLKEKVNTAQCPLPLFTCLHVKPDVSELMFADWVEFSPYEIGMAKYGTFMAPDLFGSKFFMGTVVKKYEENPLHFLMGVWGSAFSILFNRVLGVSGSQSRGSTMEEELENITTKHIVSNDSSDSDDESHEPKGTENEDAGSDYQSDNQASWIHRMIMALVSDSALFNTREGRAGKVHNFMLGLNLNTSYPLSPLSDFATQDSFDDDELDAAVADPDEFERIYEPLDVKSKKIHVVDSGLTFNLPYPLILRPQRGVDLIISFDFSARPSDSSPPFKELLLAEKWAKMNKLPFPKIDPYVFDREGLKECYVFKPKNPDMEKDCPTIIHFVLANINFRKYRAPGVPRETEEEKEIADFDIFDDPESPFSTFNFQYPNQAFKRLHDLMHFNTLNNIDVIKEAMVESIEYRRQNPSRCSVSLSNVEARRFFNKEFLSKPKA
Outline: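 Modified Dole assay, single point at 0.091 mole fraction inhibitor. Mixed micelles: 400 μM Triton X-100, 97 μM PAPC, 1.8 μM 14C-PAPC, 3 μM PIP2. Buffer: 100 mM HEPES pH 7.5, 90 μM CaCl2, 2 mM DTT, 0.1 mg/ml BSA. Percent inhibition reported.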

[3] = target: T2, 85/88 kDa calcium-independent phospholipase A2 (Homo sapiens) (UniProt O60733); assay: Inhibition of human group-6A iPLA2 at 0.091 mole fraction by mixed micellar assay
T2 sequence (whole entry): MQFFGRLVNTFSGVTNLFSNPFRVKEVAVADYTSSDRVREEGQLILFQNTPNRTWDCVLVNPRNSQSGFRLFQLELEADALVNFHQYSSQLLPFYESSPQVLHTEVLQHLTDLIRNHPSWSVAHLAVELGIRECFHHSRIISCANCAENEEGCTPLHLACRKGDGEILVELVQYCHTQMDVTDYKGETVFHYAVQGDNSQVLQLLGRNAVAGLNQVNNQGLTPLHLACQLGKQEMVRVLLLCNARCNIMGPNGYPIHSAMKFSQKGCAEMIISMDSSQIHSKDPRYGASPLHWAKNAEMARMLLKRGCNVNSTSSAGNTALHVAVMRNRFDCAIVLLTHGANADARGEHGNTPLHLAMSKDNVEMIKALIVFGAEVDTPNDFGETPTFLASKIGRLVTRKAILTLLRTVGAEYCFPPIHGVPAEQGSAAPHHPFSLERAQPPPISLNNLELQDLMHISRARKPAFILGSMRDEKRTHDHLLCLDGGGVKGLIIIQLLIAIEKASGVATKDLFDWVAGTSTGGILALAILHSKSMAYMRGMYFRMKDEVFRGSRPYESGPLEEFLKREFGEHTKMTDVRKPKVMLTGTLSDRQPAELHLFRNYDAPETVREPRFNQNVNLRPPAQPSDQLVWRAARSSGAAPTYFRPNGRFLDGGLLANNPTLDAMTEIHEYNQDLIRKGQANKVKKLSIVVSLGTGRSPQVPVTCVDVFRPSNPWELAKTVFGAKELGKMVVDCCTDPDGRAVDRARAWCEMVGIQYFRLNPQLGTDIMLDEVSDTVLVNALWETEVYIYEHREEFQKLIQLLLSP
Outline: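 Modified Dole assay, percent inhibition at 0.091 mole fraction inhibitor. Micelles were either 400 μM Triton X-100, 99 μM DPPC, 1.5 μM 14C-DPPC in 200 mM HEPES pH 7.0, 1 mM ATP, 2 mM DTT, 0.1 mg/ml BSA, or 400 μM Triton X-100, 98.3 μM PAPC, 1.7 μM 14C-PAPC in 100 mM HEPES pH 7.5, 2 mM ATP, 4 mM DTT.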

[4] = target: T3, Phospholipase A2 group V (Homo sapiens) (UniProt P39877); assay: Inhibition of human group-5 sPLA2 at 0.091 mole fraction by mixed micellar assay
T3 sequence (whole entry): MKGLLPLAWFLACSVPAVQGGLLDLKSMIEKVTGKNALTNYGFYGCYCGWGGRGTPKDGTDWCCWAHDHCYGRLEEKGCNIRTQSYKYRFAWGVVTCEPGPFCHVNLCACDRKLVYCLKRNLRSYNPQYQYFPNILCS
Outline: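 Radiometric modified Dole assay screening at 0.091 mole fraction inhibitor, giving percent inhibition. Mixed micelles of 400 μM Triton X-100, 99 μM DPPC and 1.5 μM 14C-DPPC in 50 mM Tris pH 8.0 with 5 mM CaCl2.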

RAW264.7 [5] = assay: Antiinflammatory activity in mouse RAW264.7 cells assessed as inhibition of Kdo2 lipid-A-stimulated arachidonic acid release after 1 hr; type: functional, cell-based; conditions: RAW264.7, 1 h
Outline: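 RAW 264.7 macrophages grown in DMEM with 10% FBS, 2 mM glutamine, penicillin/streptomycin and non-essential amino acids at 37 °C, 5% CO2. Plated at 2 × 10^6 cells per well, adhered overnight. Inhibitor added 30 min before Kdo2-Lipid A, supernatants taken 1 h after stimulation. AA extracted and quantitated by HPLC-MS, normalized to pmol per million cells by DNA quantitation. IC50 = concentration giving half of the maximal inhibition seen.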

Row | inhibition [2] | inhibition [3] | inhibition [4] | SMILES | inhibition at 25 µM (RAW264.7 [1]) | other results
1 | – | – | – | CCCCCCCCCCCCCCC(=O)C(=O)N[C@@H](CCCC)CCC(=O)OC | – | Activity (RAW264.7 [1]): Toxic
2 | – | – | – | CCCCCCCCCCC(=O)C(=O)N[C@@H](CCC(=O)OC)COC(=O)NCCCCCCCC | – | Activity (RAW264.7 [1]): Toxic
3 | > 90% | < 25% | < 25% | CCCCCCCCCCCCCCC(=O)C(=O)N[C@@H](CCCC)COCC(=O)O | – | IC50 (RAW264.7 [5]): 2 µM
4 | – | – | – | CCCCCCCCCCCCCCC(=O)C(=O)NCCCC(=O)N(C)S(=O)(=O)c1ccc(C)cc1 | – | Activity (RAW264.7 [1]): Toxic
5 | – | – | – | CCCCCCCCCCC(=O)C(=O)N[C@@H](CCCC)C(=O)O | 79% | –
6 | 52% | > 90% | 81% | CCCCCCCCCCCCCCC(=O)C(=O)N[C@@H](CCCC)COCC(=O)OCC | – | –
7 | – | – | – | CCCCCCCCCCCCCCC(=O)C(=O)N[C@H](/C=C/C(=O)OCC)CCCC | 11% | –
8 | – | – | – | CCCCCCCCCCCCCCC(=O)C(=O)N[C@@H](C)CCC(=O)OC(C)(C)C | – | Activity (RAW264.7 [1]): Toxic
9 | > 90% | > 90% | 65% | CCCCCCCCCCCCCCC(=O)C(=O)N[C@@H](CCCC)C(=O)NCC(=O)OC | – | –
10 | 44% | 81% | 57% | CCCCCCCCCCCCCCC(=O)C(=O)N[C@@H](CCCC)COCC(=O)OC(C)(C)C | – | –
11 | > 90% | < 25% | – | CCCCCCCCCCCCCCC(=O)C(=O)NCCCC(=O)CO | – | –
12 | > 90% | < 25% | < 25% | CCCCCCCCCCCCCCC(=O)C(=O)N[C@H](C(=O)NCC(=O)O)C(C)C | – | –
13 | > 90% | < 25% | < 25% | CCCCCCCCCCCCCCC(=O)C(=O)N[C@@H](CCCC)C(=O)NCC(=O)O | – | –
14 | – | – | – | CCCCCCCCCCCCCCC(=O)C(=O)NCCC(=O)OC(C)(C)C | – | Activity (RAW264.7 [1]): Toxic
15 | – | – | – | CCCCCCCCCCCCCCC(=O)C(=O)NCCCCC(=O)OC(C)(C)C | 59% | –
16 | 72% | > 90% | 59% | CCCCCCCCCCCCCCC(=O)C(=O)N[C@@H](CCCC)C(=O)NCC(=O)OC(C)(C)C | – | –

Row | inhibition [2] | inhibition [3] | inhibition [4] | SMILES | inhibition at 25 µM (RAW264.7 [1]) | other results
17 | – | – | – | CCCCCCCCCCCCCCC(=O)C(=O)N[C@H](/C=C/C=C/C(=O)O)CCCC | 74% | –
18 | – | – | – | CCCCCCCCCCCCCCC(=O)C(=O)N[C@H](CCC(=O)O)CC(C)C | 6% | IC50 (RAW264.7 [5]): 25 µM
19 | 73% | > 90% | 63% | CCCCCCCCCCCCCCC(=O)C(=O)N[C@@H](CCCC)C(=O)NCC(=O)OCC | – | –
20 | – | – | – | CCCCCCCCCCCCCCC(=O)C(=O)NCCCC(=O)O | 27% | IC50 (RAW264.7 [5]): 25 µM
21 | > 90% | > 90% | 78% | CCCCCCCCCCCCCCC(=O)C(=O)N[C@H](C(=O)NCC(=O)OC(C)(C)C)C(C)C | 30% | –
22 | – | – | – | CCCCCCCCCCCCCCC(=O)C(=O)N[C@H](/C=C/C(=O)O)CCCC | 16% | IC50 (RAW264.7 [5]): 25 µM
23 | – | – | – | CCCCCCCCCCCCCCC(=O)C(=O)N[C@H](/C=C/C(=O)OC)CCCC | – | Activity (RAW264.7 [1]): Toxic
24 | – | – | – | CCCCCCCCCCCCCCC(=O)C(=O)NCC(=O)OC | 68% | –
25 | – | – | – | CCCCCCCCCCCCCC(=O)C(=O)N[C@@H](CCCC)CCCCC(=O)O | – | Activity (RAW264.7 [1]): Toxic
26 | 25% | < 25% | < 25% | CCCCCCCCCCCCCCC(=O)C(=O)N[C@H](C(=O)NCC(=O)OC)C(C)C | – | –
27 | – | – | – | CCCCCCCCCCCCCCC(=O)C(=O)N[C@@H](CCCC)CCC(=O)O | 30% | IC50 (RAW264.7 [5]): 25 µM
28 | – | – | – | CCCCCCCCCCC(=O)C(=O)N[C@@H](CCCC)CCC(=O)O | 62% | IC50 (RAW264.7 [5]): 10 µM
29 | – | – | – | CCCCCCCCCCCCCCC(=O)C(=O)NCCCC(=O)OCC | – | Activity (RAW264.7 [1]): Toxic
30 | > 90% | > 90% | – | CCCCCCCCCCCCCCC(=O)C(=O)NCCCC(=O)COCC | – | –
31 | – | – | – | CCCCCCCCCCCCCCC(=O)C(=O)N[C@@H](CCCC)CCCC(=O)O | 30% | IC50 (RAW264.7 [5]): 7 µM
